Measured values of several laboratories.
Each line is one published result; the experiments were not run side by side.
Observed: enzyme activity
Action: inhibitor
EGFR: Epidermal growth factor receptor (EGFR, Homo sapiens, UniProt P00533)
EGFR L858R/T790M: Epidermal growth factor receptor (EGFR, Homo sapiens, UniProt P00533, L858R/T790M)

| SMILES | target | method | notes | IC50 |
| --- | --- | --- | --- | --- |
| OCc1ccc(Nc2ccc3c(Nc4cccc(C(F)(F)F)c4)ncnc3c2)cc1 | EGFR | radiometric | – | 2.53 nM |
| COc1ccc(-c2csc(Nc3ccc4c(O)ncnc4c3)n2)cc1 | EGFR | ELISA | – | 10.1 nM |
| OCc1ccc(Nc2ccc3ncnc(Nc4cccc(C(F)(F)F)c4)c3c2)cc1 | EGFR | radiometric | – | 8.67 nM |
| COCCOc1cc2ncnc(Nc3ccc(OCCCn4ccnc4[N+](=O)[O-])c(Cl)c3)c2cc1OCCOC | EGFR | FRET | – | 400 nM |
| C=CC(=O)Nc1cc(Nc2nccc(Nc3cc(Cl)c(F)cc3C(C)(C)O)n2)c(OC)cc1N1CC[C@@H](N(C)C)C1 | EGFR | – | with preincubation | 226 nM |
| CN1CCN(C/C=N/NC(=O)Nc2cc3c(Nc4ccc(F)c(Cl)c4)ncnc3cc2O[C@H]2CCOC2)CC1 | EGFR L858R/T790M | – | – | 11.6 nM |
| COc1ccc2c(Oc3ccc4c(C(=O)Nc5ccccc5N)cccc4c3)ccnc2c1 | EGFR | – | – | > 500 nM |
| COc1cc2ncnc(Nc3ccc(F)c(Cl)c3)c2cc1NC(=O)N/N=C/c1cccn1CCCN(C)C | EGFR | – | – | 1.2 nM |
| Cc1ccc(-c2csc(Nc3ccc4c(O)ncnc4c3)n2)cc1 | EGFR | ELISA | – | 8.59 nM |
| O=C(N/N=C/CN1CCOCC1)Nc1cc2c(Nc3ccc(F)c(Cl)c3)ncnc2cc1O[C@H]1CCOC1 | EGFR L858R/T790M | – | – | 14.3 nM |
| COc1cc2ncnc(NCCSc3ccc(Cl)cc3)c2cc1OC | EGFR | mobility shift | – | 320 nM |
| CN(C)C/C=N/NC(=O)Nc1cc2c(Nc3ccc(F)c(Cl)c3)ncnc2cc1O[C@H]1CCOC1 | EGFR L858R/T790M | – | – | 15.4 nM |
| COc1ccc(-c2nn(-c3ccc(S(C)(=O)=O)cc3)cc2C=N/N=c2\[nH]c(-c3ccc([N+](=O)[O-])cc3)cs2)cc1 | Epidermal growth factor receptor (EGFR, Homo sapiens, UniProt P00533, L858R) | – | – | 31 nM |
| Oc1ncnc2cc(Nc3nc(-c4ccc(C(F)(F)F)cc4)cs3)ccc12 | EGFR | ELISA | – | 2.17 nM |
| COc1cc2ncnc(Nc3ccccc3)c2cc1OC | EGFR | mobility shift | – | 14 nM |
| O=C(N/N=C/CN1CCCCC1)Nc1cc2c(Nc3ccc(F)c(Cl)c3)ncnc2cc1O[C@H]1CCOC1 | EGFR | – | – | 0.1 nM |

| SMILES | target | method | notes | IC50 |
| --- | --- | --- | --- | --- |
| COc1cc2ncnc(Nc3ccc(OCCCn4ccnc4[N+](=O)[O-])c(Cl)c3)c2cc1OCCCN1CCOCC1 | EGFR | FRET | – | 180 nM |
| C=C(Cl)C(=O)Nc1cc(Nc2nc(Nc3cnn(C)c3)c3sccc3n2)c(OC)cc1N(C)CCN(C)C | EGFR L858R/T790M | ELISA | – | 5.9 nM |
| COc1cc2c(Nc3ccc(OCCn4ccnc4[N+](=O)[O-])c(Cl)c3)ncnc2cc1OCCCN1CCOCC1 | EGFR | FRET | – | 190 nM |
| CC(C)Cc1ccc(-c2nn(-c3ccc(S(C)(=O)=O)cc3)cc2/C=N/N=c2\[nH]c(-c3ccc([N+](=O)[O-])cc3)cs2)cc1 | EGFR L858R/T790M | – | – | 164 nM |
| C=CC(=O)Nc1cc(Nc2nccc(-c3cn(C4CC4)c4ccccc34)n2)c(OC)cc1N(C)CCN(C)C | Epidermal growth factor receptor (EGFR, Homo sapiens, UniProt P00533, G719D) | TR-FRET | – | 54.1 nM |
| C=CC(=O)Nc1cc(Nc2nc(N3CCc4sccc4C3)c3cccnc3n2)c(OC)cc1N1CCC(N(C)C)CC1 | EGFR | ELISA | – | > 1000 nM |
| COc1cc2ncnc(Nc3ccc(F)c(Cl)c3)c2cc1NC(=O)N/N=C/c1cccn1CCN(C)C | EGFR L858R/T790M | – | – | 21.7 nM |
| C=C(Cl)C(=O)Nc1cc(Nc2nc(Nc3cnn(C)c3)c3sccc3n2)c(OC)cc1N1CCN(C)CC1 | EGFR | ELISA | – | > 1000 nM |
| O=C(N/N=C/c1cccn1CCN1CCOCC1)Nc1cc2c(Nc3ccc(F)c(Cl)c3)ncnc2cc1O[C@H]1CCOC1 | EGFR | – | – | 0.6 nM |
| COc1ccc(-c2nn(-c3ccc(S(C)(=O)=O)cc3)cc2/C=N/N=c2\[nH]c(-c3ccc(Br)cc3)cs2)cc1 | EGFR L858R/T790M | – | – | 31 nM |
| C=C(Cl)C(=O)Nc1cc(Nc2nc(N3CCOCC3)c3sccc3n2)c(OC)cc1N(C)CCN(C)C | EGFR | ELISA | – | > 1000 nM |
| Oc1ccc(-c2csc(Nc3ccc4c(O)ncnc4c3)n2)cc1 | EGFR | ELISA | – | 16.3 nM |
| CCC(=O)Nc1cc(Nc2nc(N3CCc4sccc4C3)c3cccnc3n2)c(OC)cc1N1CCSCC1 | EGFR | ELISA | – | > 1000 nM |
| O=[N+]([O-])c1ccc(-c2csc(Nc3ccc4c(O)ncnc4c3)n2)cc1 | EGFR | ELISA | – | 2.93 nM |
| CCN(CC)CCCn1cccc1/C=N/NC(=O)Nc1cc2c(Nc3ccc(F)c(Cl)c3)ncnc2cc1O[C@H]1CCOC1 | EGFR | – | – | 0.5 nM |
| C=C(Cl)C(=O)Nc1cc(Nc2nc(N3CCc4sccc4C3)c3sccc3n2)c(OC)cc1N(C)CCN(C)C | EGFR L858R/T790M | ELISA | – | 13 nM |
